Shown are actives, neighbours in structure and some others; about 2.5% of the full set was active somewhere.
PAX8 reporter: inhibitors of PAX8-driven TPO luciferase reporter, primary screen, RMG-I cells, single concentration; SteadyGlo, 24 h; 360,000 compounds, 1.2% hits; inhibition, % at 12.6 µM;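 active = mean replicate inhibition at least 60% with every replicate also reaching 60%; inconclusive = only one of the two criteria is met; inactive = mean below 60% and not all replicates reaching 60%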;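 also: luciferase light reporting Pax8 driven TPO promoter activity; plate controls were median of neutral control wells for no effect and mitoxantrone controls for full effect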
FN deposition inh: inhibitors of fibronectin matrix deposition, primary screen, AH1F cells, Alexa488-fibronectin fluorescence, plate reader. inhibition, % at 12.6 µM. 350,000 compounds, 0.086% hits. AH1F fibroblasts, overnight;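 active = mean inhibition across replicates of 30% or more, regardless of how many single replicates reach that level; inconclusive = mean under 30% yet at least half of replicates reach 30%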;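 also: positive control wells lacked labelled fibronectin entirely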
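Assay system: AH1F fibroblasts / Quantity: 10000 cells per well / Medium: DMEM plus 2% serum, read in PBS / Reagent: labelled fibronectin 24 nM / Dosing: single dose, pinned / Times: 1 h cell attachment, overnight exposure to compound and label / Signal: fluorescence, ex 485 nm, em 525 nm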
HIV Env fusion: inhibitors of HIV-1 Env-driven cell-cell fusion, primary screen, HeLa-JRFL effector, CEM21 target cells, luciferase; inhibition, % at 12.3 µM; 360,000 compounds, 1.1% hits; AID 651610, 2012;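 active = mean replicate inhibition score of at least 50 and every replicate individually at or above 50; inconclusive = only one of the two criteria met; inactive = mean below 50 and not all replicates reaching 50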;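 also: 0% = plate neutral controls and 100% = maraviroc near 300 nM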
N-glyco inh: increase of ERlucT glycosylation luciferase signal, primary screen, N-linked glycosylation inhibitor project, D54 ERlucT cells, luminescence, set 2 | 360,000 compounds, 0.23% hits | reporter increase, % at 12.5 µM | D54 ERlucT glycosylation luciferase reporter, 24 h; percent of 100 nM tunicamycin response;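 active = mean luciferase reporter signal, scaled so untreated is 0 and the glycosylation-blocking control 100, at or above a set limit in every replicate; inconclusive = mean reaches the limit but not every replicate does; inactive = mean below the limit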;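 also: luciferase carries N-glycosylation sites so blocking glycosylation raises the light; 0% = median of neutral control wells and 100% = median of 100 nM tunicamycin wells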
EWS-Fli block: EWS/Fli-driven NR0B1 reporter inhibitors, primary screen, A673 cells, NR0B1 luciferase, luminescence, MLPCN library. AID 651661, 2012. viability-normalised. inhibition, % at 12.6 µM. 350,000 compounds, 0.67% hits;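 active = mean inhibition of at least 50% after viability correction, with every replicate also passing that limit; inconclusive = mean reaches 50% but only one of two replicates passes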;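 also: firefly luciferase signal divided by Alamar Blue viability fluorescence both relative to DMSO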
AF4-AF9 inh: inhibitors of AF4 peptide binding to AF9, primary screen, biochemical, AlphaScreen, biotin-AF4 peptide, FLAG-AF9, single point; inhibition, % at 10 µM; 350,000 compounds, 0.47% hits;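 active = every replicate reaching a set inhibition limit, whatever the replicate mean, cut at about 25% in these data; inconclusive = mean inhibition reaches that limit but some replicates miss it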;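 also: 0% = plate neutral control median and 100% = total signal loss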
Target sequence (P42568 whole entry, looked up): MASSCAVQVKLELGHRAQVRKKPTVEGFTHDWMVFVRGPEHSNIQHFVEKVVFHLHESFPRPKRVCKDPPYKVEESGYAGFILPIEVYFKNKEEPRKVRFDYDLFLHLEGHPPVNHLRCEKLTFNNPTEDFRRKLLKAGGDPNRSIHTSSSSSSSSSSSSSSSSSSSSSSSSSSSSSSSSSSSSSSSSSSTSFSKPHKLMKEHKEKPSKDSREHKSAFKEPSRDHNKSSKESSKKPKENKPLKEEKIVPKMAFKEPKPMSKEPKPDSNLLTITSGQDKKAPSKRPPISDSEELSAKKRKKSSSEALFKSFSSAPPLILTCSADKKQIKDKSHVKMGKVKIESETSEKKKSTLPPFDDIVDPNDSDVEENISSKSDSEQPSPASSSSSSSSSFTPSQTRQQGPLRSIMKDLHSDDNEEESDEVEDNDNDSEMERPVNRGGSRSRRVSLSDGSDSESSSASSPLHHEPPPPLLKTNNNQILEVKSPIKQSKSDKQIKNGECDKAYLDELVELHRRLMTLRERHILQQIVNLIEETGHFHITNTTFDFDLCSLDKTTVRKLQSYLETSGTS
* = called active by the depositor; i = inactive; ? = inconclusive; nt = no result given; ! = not confirmed by another sample; [ ] = another dose, or the depositor's remark.

SMILES | PAX8 reporter | FN deposition inh | HIV Env fusion | N-glyco inh | EWS-Fli block | AF4-AF9 inh
O=C1CCCN1CCCNCCCn1cnc2c(OCc3ccccc3)ncnc21 | 8 | -2 | 3 | 0 | 4 | -4
O=C(CNS(=O)(=O)c1c(Cl)cccc1Cl)OCC(=O)c1ccc[nH]1 | 75* | -5 | 18 | -1 | -3 | 0
O=S(=O)(NCC[C@H]1CC[C@H](NS(=O)(=O)c2ccccc2Cl)[C@H](CO)O1)c1ccc(Cl)cc1 | 9 | nt | 58*[16.7 µM] | nt | -3 | -4
OC[C@@H]1CC[C@@H]2O[C@H](CCc3ccc(-c4ccccc4)cc3)[C@@H](n3cc(C4CC4)nn3)C[C@@H]2O1 | 3 | nt | nt | nt | 12 | -4
C[C@@H]1CCCCO[C@@H](CN(C)Cc2ccc3c(c2)OCO3)[C@H](C)CN([C@H](C)CO)C(=O)c2cc(NC(=O)Nc3ccc4c(c3)OCO4)ccc2O1 | 15 | 6 | -21[16.7 µM] | nt | 3 | 32*
O=C(NCC[C@@H]1CC[C@@H](NS(=O)(=O)c2ccccc2F)[C@@H](CO)O1)c1ccc(F)cc1 | 0 | -7 | 61*[16.7 µM] | nt | -4 | -1
Cc1[nH]c2ccccc2c1C(=O)CSc1nc2cc(S(=O)(=O)N3CCCCC3)ccc2o1 | 22 | 1 | 65* | nt | nt | nt
Cc1ccc(-c2ccc3c(c2)O[C@@H](CN(C)Cc2cccnc2)[C@H](C)CN([C@H](C)CO)S3(=O)=O)cc1 | nt | 2 | 75*[16.7 µM] | nt | ? | 6
COc1ccc(-n2c(C)cc(C(=O)CCl)c2C)cc1 | 1 | -3 | -132 | 24 | 61* | 7
C[C@H](CO)N1C[C@H](C)[C@@H](CN(C)Cc2ccc(Oc3ccccc3)cc2)Oc2c(NC(=O)c3ccncc3)cccc2C1=O | 4 | 7 | -27 | -3 | -9 | 25*!
Cc1ccc(NC(=O)CSc2nn(-c3ccc(Cl)cc3)c(=S)s2)cc1S(=O)(=O)N(C)C | -10 | nt | 83* | -5 | -1 | -15
CCCN(CCC)C(=O)CSc1nc2ccccc2c(=O)n1CC1COc2ccccc2O1 (stereo not given) | 16 | 5 | 26 | -4 | nt | nt
CC(C)n1c2ccccc2c2cc([N+](=O)[O-])ccc21 | -2 | 6 | 25 | -2 | 0 | 5
Cc1nc2ccc(-c3nc4ccc(N)cc4[nH]3)cc2[nH]1 | 69* | -12 | 0 | -5 | -19 | 9
CCC(C)c1ccccc1NC(=O)COc1ccc(-c2nnco2)cc1 (stereo not given) | 0 | -2 | 1 | 0 | 1 | 11
CC(C)C[C@@H]1NC(=O)[C@@H]2C[C@H](C(=O)NCc3ccc(F)cc3)[C@H](c3ccc(O)cc3)N2C1=O | 2 | nt | 7[16.7 µM] | nt | 1 | -9
COc1ccc(CN(C)C[C@H]2OCCCC[C@@H](C)Oc3ccc(NC(=O)Nc4ccc(C(F)(F)F)cc4)cc3C(=O)N([C@H](C)CO)C[C@@H]2C)cc1 | 2 | nt | 11[16.7 µM] | nt | -1 | 8
C[C@@H]1CN([C@H](C)CO)C(=O)c2cc(N(C)C)ccc2O[C@@H]1CN(C)Cc1ccc(C(=O)O)cc1 | 3 | nt | 1[16.7 µM] | nt | -1 | 2
CN(C)CCNC(=O)c1cccc(-c2cnc3c(NC=O)cc(-c4ccc(F)cc4)cn23)c1 | 18 | 11 | -24 | -9 | 31 | 13
CC(=O)NC(C)c1cc(Cl)c2cccnc2c1O (stereo not given) | 25 | 1 | nt | 6 | 21 | 4
COc1ccc(-c2cnc3c(NC=O)cc(-c4ccc(F)cc4)cn23)cc1OC | 69* | 11 | -75 | 8 | 34 | 2
CCCCn1c(N)c(N(CCC(C)C)C(=O)COC(=O)c2ccc([N+](=O)[O-])s2)c(=O)[nH]c1=O | 91* | -2 | 9 | 2 | 6 | 1
Cc1nc(SCCC(=O)O)c2cc(-c3ccccc3)sc2n1 | -4 | 0 | 42 | -2 | 63* | -2
O=c1c2c(nc3c(-c4cccc5ccccc45)c[nH]n13)CCC2 | nt | nt | nt | 0 | nt | nt
C[C@H](CO)N1C[C@H](C)[C@H](CN(C)S(=O)(=O)c2ccc(F)cc2)Oc2ccc(NS(=O)(=O)c3cccs3)cc2CC1=O | -6 | 1 | 40[16.7 µM] | nt | -5 | -4
SMILES | PAX8 reporter | FN deposition inh | HIV Env fusion | N-glyco inh | EWS-Fli block | AF4-AF9 inh
Cc1ccc(/C=N/Nc2cccc(C(=O)O)c2)s1 | 53 | 5 | 40 | -6 | nt | nt
COc1ccc(C(C#N)=C2C=CC(=NO)C=C2)cc1 | -35 | 6 | 5 | 6 | 6 | -1
Cc1ccc(C(=O)NC(NCc2ccccc2)C(Cl)(Cl)Cl)cc1 (stereo not given) | 145* | -9 | nt | 2 | 5 | -1
COC(=O)[C@]1(C)N[C@H](CN(C)C(=O)Nc2ccc(OC)cc2)[C@@H]2C(=O)N(Cc3ccccc3)C(=O)[C@@H]21 | -10 | 3 | ? | 1 | 2 | 0
CC1CCN(Cc2c(C(=O)N/N=C/c3cc(Br)ccc3O)nnn2-c2nonc2N)CC1 | ? | -5 | 60* | -6 | 29 | 1
O=C(Cn1cnc2c(NCc3ccccc3)ncnc21)NCc1ccccc1 | 18 | 23 | -50 | 17 | 56* | -1
Cc1cccn2c(=O)c3cc(C(=O)N4CCCC(C)C4)sc3nc12 (stereo not given) | -9 | 4 | 6 | 0 | -63 | -2
COC(=O)C1=CN(c2ccc(F)cc2)C(N)=C(C#N)C1c1ccc(-c2ccccc2)cc1 (stereo not given) | 7 | nt | -35 | nt | 2 | 1
Cc1cc2nc(-c3ccccc3)cc(=O)n2[nH]1 | -9 | 2 | -14 | -1 | -39 | 49*
CN(CCc1ccccc1)C(c1ccnc2ccccc12)c1nnnn1-c1ccc2c(c1)OCCO2 (stereo not given) | 22 | nt | 60* | nt | 19 | 2
Cc1ccc(-c2nnc(Nc3ccccc3)o2)cc1 | nt | nt | nt | -21 | 63* | 0
CO[C@@H]1CN(C)C(=O)c2ccc(NC(=O)C3CCCCC3)cc2OC[C@@H](C)N(C(=O)c2ccccc2)C[C@H]1C | 1 | 6 | -20[16.7 µM] | nt | 3 | 0
Cc1noc(C)c1CSc1nc2[nH]ncc2c(=O)n1-c1ccccc1 | nt | nt | nt | 42* | nt | nt
CSc1cccc(NC(=O)C2CCCN2S(=O)(=O)c2ccc(Br)s2)c1 (stereo not given) | nt | 2 | 60* | -1 | nt | nt
CC(C)NC(=O)N(C)C[C@@H]1Oc2ccc(NC(=O)Nc3ccc(F)cc3)cc2C(=O)N([C@@H](C)CO)C[C@H]1C | -3 | nt | nt | nt | 7 | 0
Cc1noc(C)c1NC(=O)Nc1cccc2c1O[C@H](CN(C)Cc1ccc(-c3ccccc3)cc1)[C@@H](C)CN([C@H](C)CO)C2=O | 62* | nt | nt | nt | 6 | 3
